# Source: PubChem (several laboratories)
# UCH37 inh = blocks the human deubiquitinase UCH37 | Q9Y5K5 | purified proteasome/UCH37, Ub-AMC cleavage fluorescence | inhibition, % (concentration not given with the values) | 0.33% of 330,000 active | AID 588478;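 active means mean inhibition over replicate wells above about 20%, limit read from the data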
#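 Assay system: Proteasome-bound UCH37. Buffer or medium: pH 7.4 Tris-HCl (50 mM) with ovalbumin, ATP-MgCl2, DTT. Incubation: 30 min preincubation with enzyme, 25 min cleavage at room temperature. Measured by: fluorescence, ex 355 nm, em 460 nm. Read-out basis: percent inhibition. Control set: wells without proteasome as full block, compound-free enzyme plus substrate as uninhibited.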
# HKDC1 inhibitor = HKDC1 (human) hexokinase inhibition; recombinant HKDC1, G6PDH/diaphorase resazurin coupled fluorescence; Q2TB90; inhibition, % at 20 µM; AID 493160; 0.16% of 340,000 active;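 active means inhibition above about 35% when tested at 20 µM, limit read from the data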
#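 Incubation: 90 min at room temperature in dark / Material: recombinant HKDC1 (HK5) hexokinase enzyme, produced in-house / Quantity: enzyme 5 µg/mL final / Compound: one dose of 20 µM, 1% DMSO / Reagent: glucose and ATP substrates / Buffer or medium: Tris pH 8.0 buffer with MgCl2, Tween-20, BSA, BME / Technique: resorufin fluorescence at 613 nm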
# TDP2 inh = TDP2 (human) inhibition, absorbance primary screen; 0.34% of 370,000 active; recombinant TDP2, T5PNP hydrolysis, p-nitrophenol absorbance 415 nm; inhibition, % at 12.8 µM; AID 720702;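 active means inhibition above the mean of all tested compounds plus 3 SD, set per campaign, cut at about 25% in these data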
#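 Assay system: Recombinant human TDP2 | Quantity: 120 nM TDP2 per well | Incubation: 2 h at 37 °C | Signal: Epi absorbance | Evaluation: Percent inhibition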
# PAD4 FP inh = blocks human protein arginine deiminase 4; recombinant PAD4, RCA probe fluorescence polarization; inhibition, % at 6.36 µM; 0.41% of 330,000 active; AID 485272; Q9UM07;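 active means percent inhibition above a cutoff equal to the mean of all tested compounds plus 3 SD, cut at about 15% in these data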
# Target sequence (Q9UM07 whole entry, looked up): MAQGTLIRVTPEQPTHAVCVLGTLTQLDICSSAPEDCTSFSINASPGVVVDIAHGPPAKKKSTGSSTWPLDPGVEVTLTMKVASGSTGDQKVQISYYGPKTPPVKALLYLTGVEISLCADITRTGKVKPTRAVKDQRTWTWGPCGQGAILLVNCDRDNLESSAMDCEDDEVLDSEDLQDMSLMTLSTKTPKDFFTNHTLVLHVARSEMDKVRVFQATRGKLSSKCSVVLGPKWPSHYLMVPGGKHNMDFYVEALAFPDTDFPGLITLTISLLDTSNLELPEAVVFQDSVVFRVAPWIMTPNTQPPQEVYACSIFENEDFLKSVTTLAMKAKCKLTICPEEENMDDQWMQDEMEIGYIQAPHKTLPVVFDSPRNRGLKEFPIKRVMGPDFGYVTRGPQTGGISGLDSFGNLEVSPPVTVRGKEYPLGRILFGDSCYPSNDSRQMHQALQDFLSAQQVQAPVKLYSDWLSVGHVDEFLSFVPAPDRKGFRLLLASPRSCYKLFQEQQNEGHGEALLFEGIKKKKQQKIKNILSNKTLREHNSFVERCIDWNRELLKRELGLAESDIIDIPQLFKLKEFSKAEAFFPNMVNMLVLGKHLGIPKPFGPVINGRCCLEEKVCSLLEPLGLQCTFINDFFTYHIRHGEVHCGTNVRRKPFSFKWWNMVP
# GSTO1 counter = GSTO1 inhibition, counter-screen for RBBP9 inhibitors; AID 1974; P78417; inhibition, % at 5.96 µM; recombinant GSTO1, activity-based probe fluorescence polarization; 1.1% of 300,000 active;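 active means inhibition above the campaign mean inhibition plus 3 SD, cut at about 35% in these data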
# CTSL1 counter = blocks F. hepatica cathepsin L1 in PFM18AAP counter-screen. recombinant F. hepatica cathepsin L1, Z-Leu-Arg-MCA fluorescence. inhibition, % at 5.96 µM. 0.49% of 300,000 active;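 active means inhibition above the mean of all tested compounds plus 3 SD, set per screening campaign, cut at about 17% in these data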
# Hits are given with their value; 0 = inactive; - = no result shown. Sampled rows, rich in hits. Any-hit rate of the full collection: about 1.6%.
SMILES,UCH37 inh,HKDC1 inhibitor,TDP2 inh,PAD4 FP inh,GSTO1 counter,CTSL1 counter
COc1ccc(OCC(=O)O/N=C(\N)Cc2ccc(Cl)cc2)cc1,0,0,0,0,0,30
COc1ccc(C=NNC(=O)c2sc(N)nc2C)cc1OC,0,-,-,-,-,-
COC(=O)NN=Cc1ccc(OC/C=C/c2ccccc2)cc1,0,-,-,-,-,-
CCOC(=O)Cc1nnc(NC(=O)CSc2nnc3c4ccccc4n(C)c3n2)s1,0,0,0,0,35.2,0
O=C(COc1cccc2cccnc12)NN=C1SCC(=O)N1Cc1ccccc1,0,-,-,-,-,-
COc1ccc(C=NNC(=O)c2cc(-c3ccccc3)nc3ccccc23)c(OC)c1,0,-,-,-,-,-
COc1cccc2c1nc(C)c1cc(C)oc12,0,0,0,0,0,0
Nc1cccc2cc(S(=O)(=O)O)ccc12,0,0,27,-,-,-
Cc1ccc(CC(=O)N2CCN(S(=O)(=O)c3ccccc3)CC2)cc1C,0,0,0,0,0,0
COc1ccc(OCCn2cc(C=NNC(=O)c3ccncc3)c3ccccc32)cc1,0,-,-,-,-,-
Nc1ccc(O)cc1,-,-,-,52,98,96
COC(=O)CN(C#N)c1nc(SC)nc(N(C)C)n1,0,0,0,0,0,29
N#CC(C#N)=C(N)/C(C#N)=C/c1cc(O)c(O)c(O)c1,-,0,0,0,64,0
CCOC(=O)CN(C#N)c1nc(N(C)C)nc(N(C)C)n1,-,0,0,0,0,54
O=C(O)C1Nc2c(C(=O)N3CCOCC3)cccc2C2C=CCC12 (centres undefined),0,0,-,0,36,0
O=C(CNC(=O)c1ccccc1)OCC(=O)N1N=C(c2ccc(Cl)cc2)CC1c1ccco1 (centres undefined),0,0,0,0,0,20.4
Cc1nn(C(=O)CN2C(=O)c3ccccc3C2=O)c(C)c1Br,28,0,0,0,0,0
CC(=O)Nc1ccc(NC(=O)CC2SC(=O)N(CC(=O)c3ccccc3)C2=O)cc1 (centres undefined),0,0,0,0,0,96
C[n+]1cccc(C2C(C#N)=C(N)Oc3c2ccc2ccccc32)c1 (centres undefined),0,0,0,0,37,0
CCC(c1nnnn1C(C)(C)C)N(Cc1cccs1)Cc1cc2cc(C)c(C)cc2n2nnnc12 (centres undefined),0,0,-,0,0,19
O=c1[nH][nH]c(-c2ccccc2O)c1C(C[N+](=O)[O-])c1ccc(Br)cc1 (centres undefined),0,0,0,0,0,0
CCCc1c(O)nc(SCC(=O)N2CCCCC2)[nH]c1=O,0,0,0,0,0,0
O=C(/C=C/c1ccco1)NCC(=O)NN=Cc1ccccc1[N+](=O)[O-],0,-,-,-,-,-
COc1ccc(CC(=O)NN=C(C)CC(=O)Nc2ccc3c(c2)OCCO3)cc1,0,-,-,-,-,-
O=C1C(Cl)=C(N2CCOCC2)C(=O)N1c1ccc(Br)cc1,0,0,0,0,0,35
SMILES,UCH37 inh,HKDC1 inhibitor,TDP2 inh,PAD4 FP inh,GSTO1 counter,CTSL1 counter
O=C(NCc1ccc2c(c1)OCO2)c1ccc(CS(=O)Cc2cccc(Cl)c2)o1 (centres undefined),0,0,0,0,0,0
O=C(O)CCN1C(=O)/C(=C\c2ccc(-c3nc4ccccc4s3)o2)SC1=S,92,0,-,0,0,0
CCC(O)CC(C(=O)NNc1ccccc1)C(=O)NNc1ccccc1 (centres undefined),30,0,0,0,0,0
Nc1nonc1-n1nnc(C(=O)NN=Cc2ccccc2)c1CSc1ccccc1,0,-,-,-,-,-
COc1ccc(NC(=O)C2C3C=CC4(O3)C2C(=O)N(CCN2CCCCC2)C4C(=O)NC2CCCCC2)cc1 (centres undefined),0,0,0,0,0,40
COc1cccc(NC(=O)c2cc3cccc(OC)c3o/c2=N\O)c1,-,-,-,0,0,0
Nc1nonc1-n1nnc(C(=O)NN=CC2CCCCC2)c1-c1ccccc1,0,-,-,-,-,-
N/C(CCS(=O)(=O)c1ccc(Cl)cc1)=N\OC(=O)c1ccccc1C(F)(F)F,0,0,0,0,0,19
COc1cccc(C2C(C#N)=C(N)OC(C(C)(C)C)=C2C#N)c1 (centres undefined),0,0,0,0,0,0
N/C(CCS(=O)(=O)c1ccc(Cl)cc1)=N\OC(=O)c1ccc(Cl)cc1,0,0,0,0,0,17
CC1CCCCN1S(=O)(=O)c1cnc(Cl)c(Br)c1 (centres undefined),0,0,0,0,71,0
O=C1CCCC2=C1C(c1ccc(O)c(O)c1)Nc1ccc3ncccc3c12 (centres undefined),0,0,0,0,78,0
NC(=S)N/N=C\c1c2ccccc2cc2ccccc12,-,0,0,0,0,84
CCC(C)C(NS(=O)(=O)c1ccc(C)cc1)C(=O)Oc1ccc2c3c(c(=O)oc2c1)CCC3 (centres undefined),0,0,0,0,0,0
COC/C=C/C1=CC2=CC(=O)C(C)(OC(=O)c3cnc4ccccc4n3)C(=O)C2=CN1c1ccc(OC)cc1 (centres undefined),0,0,0,0,0,0
COc1cc(C(=O)NCC(=O)NN=Cc2c(C)[nH]c3ccccc23)cc(OC)c1OC,0,-,-,-,-,-
COc1ccc(C2/C(=C(/O)c3ccc4c(c3)CC(C)O4)C(=O)C(=O)N2CCCN2CCOCC2)cc1 (centres undefined),21,0,0,0,0,0
COc1cccc(C=NNC(=O)CCc2c(C)n[nH]c2C)c1,29,-,-,-,-,-
COc1ccc(-c2ncnc(C(F)(F)F)c2-c2csc(C)n2)c(O)c1,0,0,0,0,0,18
O=C(NN=Cc1cccnc1)c1ccc(NC(=O)c2ccc(F)cc2)cc1,0,-,-,-,-,-
Oc1[nH]c2ccccc2c1N=NC(=S)N1CCOCC1,-,0,-,0,36,0
COc1cc(/C(C)=N\NC(N)=S)cc(OC)c1OC,-,0,0,0,0,18
CC(C)(C)OC(=O)N[C@@H](C(=O)OC(C)(C)C)c1ccccc1,0,0,0,0,-,-
O=C(NN=C(CC(=O)c1cccs1)C(F)(F)F)c1cccnc1,0,-,-,-,-,-
O=[N+]([O-])c1ccccc1-c1ccc(C=Nn2cnnc2)o1,0,-,-,-,-,-
SMILES,UCH37 inh,HKDC1 inhibitor,TDP2 inh,PAD4 FP inh,GSTO1 counter,CTSL1 counter
O=C(NN=Cc1ccc2c(c1)OCO2)c1ccc(NC(=O)c2ccc(F)cc2)cc1,0,-,-,-,-,-
O=C(CC=NOCc1ccc(Cl)cc1Cl)c1ccccc1,0,-,-,-,-,-
CC(C)COC(=O)c1ccc2c(c1O)C(=O)c1ccccc1C2=O,0,0,0,0,0,24
COc1cccc(C=NNC(=O)c2cc3cc([N+](=O)[O-])ccc3s2)c1O,24,-,-,-,-,-
CSc1nc(NCCOCCO)c2sc3nc(-c4ccco4)c4c(c3c2n1)CCC4,0,0,0,0,0,17
O=C(CSc1nnc(-c2c[nH]c3ccccc23)n1C1CC1)NC1CCS(=O)(=O)C1 (centres undefined),-,-,0,-,-,-
Cc1ccc(-n2ncc(C#N)c2N=CN2CCOCC2)cc1,0,-,-,-,-,-
